FLuc stim CS: firefly luciferase counter-screen for stimulation assays | ATPlite luciferase biochemical, luminescence, 10 min; 0 = ATP-free wells, 1 = DMSO control | 200,000 tested, under 10 active | activation factor at 10 µM;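 active = luciferase activation factor, scaled between plate controls, of at least 2 with compound at 10 µM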
Target sequence (P08659 whole entry, looked up): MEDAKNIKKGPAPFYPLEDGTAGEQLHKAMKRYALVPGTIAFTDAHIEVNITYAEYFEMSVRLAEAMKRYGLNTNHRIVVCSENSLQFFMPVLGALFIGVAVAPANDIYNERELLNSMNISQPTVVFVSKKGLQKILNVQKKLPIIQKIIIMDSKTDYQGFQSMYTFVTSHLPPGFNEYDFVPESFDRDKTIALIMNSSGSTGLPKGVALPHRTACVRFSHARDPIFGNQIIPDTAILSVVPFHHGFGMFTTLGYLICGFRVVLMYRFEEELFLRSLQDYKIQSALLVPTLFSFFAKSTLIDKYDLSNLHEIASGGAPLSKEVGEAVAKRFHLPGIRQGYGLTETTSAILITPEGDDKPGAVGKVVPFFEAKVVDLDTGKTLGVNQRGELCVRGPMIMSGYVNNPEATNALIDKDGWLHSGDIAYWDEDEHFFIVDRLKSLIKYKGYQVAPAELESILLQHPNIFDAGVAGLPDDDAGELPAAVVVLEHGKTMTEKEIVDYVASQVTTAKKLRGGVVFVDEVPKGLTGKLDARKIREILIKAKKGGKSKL
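Assay system: Luciferase/luciferin detection reagent, cell-free biochemical luciferase assay / Also added: ATP substrate / Schedule: 10 min at ambient temperature / Measured by: luminescence measurement of luciferase light output / Benchmarks: low control with PBS replacing ATP, high control enzyme plus ATP without compound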
FLuc inhib CS: inhibits firefly luciferase, flagging false hits in luciferase inhibition screens | P08659 | ATPLite firefly luciferase biochemical luminescence, 10 min | inhibition, % at 10 µM | 200,000 tested, 1.5% active | AID 1006;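 active = inhibition above about 50% when tested at 10 µM, limit read from the data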
PPC-1+TRAIL kill: PPC-1 cancer cell killing with TRAIL present; PPC-1 cells + TRAIL, ATPLite viability luminescence; cell killing (% activity), % at 4 µM or 5 µM; 220,000 tested, 0.41% active; AID 1443;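 active = cell killing above 50% in the first pass at 4 µM, then a duplicate retest at 5 µM averaging 50% or more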;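 note: plate controls were cells with TRAIL plus DMSO for no effect and medium-only wells lacking cells for full effect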
C8 TRAIL sens: sensitizes caspase-8 expressing cells to TRAIL; NB7+C8 cells + TRAIL, ATPlite viability luminescence; inhibition (viability loss, TRAIL sensitization), % at 10 µM; 360,000 tested, 1% active;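 active = compounds causing at least 50% loss of cell viability in the single-dose screen, relative to plate controls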
Active calls of the source: *; / = no result shown. Hits are enriched below; roughly 1.6% of the tested compounds scored in any of these assays.

SMILES | FLuc stim CS | FLuc inhib CS | PPC-1+TRAIL kill | C8 TRAIL sens
O=C(Nc1ccc(Cl)cc1)Nc1nnc(SCc2ccccc2)s1 | 0.9 | 11.1 | 14.4 | 3.2
C(=N\Nc1nc2ccccc2[nH]1)/C1CCCCC1 | 0.3 | 74.0* | 20.5 | 9.0
O=C(/C=C/Nc1ccc(F)c(F)c1)c1cccs1 | 0.2 | 80.4* | 21.7 | 38.3
ON=Cc1ccnc2ccccc12 | / | / | / | -15.2
Cc1ccc(NC(=O)c2ccc([N+](=O)[O-])o2)c(C)c1 | 1.1 | -6.1 | 7.9 | -2.0
O=C(COC(=O)c1cccs1)c1ccc2c(c1)OCCO2 | 0 | 95.4* | 41.5 | 43.2
O=C(CCl)N1c2ccccc2SCC1c1ccccc1 (configuration not stated) | / | / | / | 82.7*
COc1ccc(NC(=O)c2cccc(NC(=O)c3ccccc3)c2)cc1 | / | / | / | -0.9
O=C1CCC(=O)N1c1ccc(CSc2nc3ccccc3[nH]2)cc1 | 0.8 | 16.3 | 12.0 | 10.9
O=c1c2ccccc2cnn1-c1ccc(Br)cc1 | 0.5 | 47.8 | 31.8 | 20.3
Cc1ccc(C(=O)C(C)OC(=O)c2ccccc2[N+](=O)[O-])cc1 (configuration not stated) | 0.3 | 65.4* | 18.8 | 31.4
CCCCCC[N+](C)(C)CCSSCC[N+](C)(C)CCCCCC | / | / | 23.3 | 9.9
Cc1ccc(OCc2nc(-c3cccs3)no2)c([N+](=O)[O-])c1 | 0.4 | 60.9* | 44.1 | 37.6
Cc1nc2c(-c3ccc(Cl)cc3)cnn2c(N)c1-c1ccc(F)cc1 | / | / | / | 33.2
CC(C)NC(=O)c1cc(-c2ccco2)on1 | 1 | 2.5 | -1.1 | 2.6
COc1ccc(C2C(C(=O)N3CCN(c4ccccc4)CC3)c3ccccc3C(=O)N2C)cc1OC (configuration not stated) | 1 | 0.3 | 20.7 | 68.0*
COc1ccc(C(=O)O/N=C(\N)c2ccc(OC)c(OC)c2)cc1 | / | / | / | 61.5*
O=S(=O)(c1cccc(-c2cn3cc(Cl)ccc3n2)c1)N1CCOCC1 | 1 | -0.9 | 10.0 | 4.8
Cc1ccc(-n2[nH]c(C)c(/C=N/Nc3ccc([N+](=O)[O-])cc3[N+](=O)[O-])c2=O)cc1C | 0.7 | 32.5 | 13.2 | 23.6
Cc1ccc(NC(=O)c2cc(C)n(-c3cccc(C)c3)c2C)cc1 | 0.3 | 74.3* | 19.6 | 30.1
CCOC(=O)Cc1csc(NC(=S)NC(=O)c2ccc(Cl)cc2)n1 | 0.4 | 58.8* | 17.8 | 50.9*
O=C(NCC(=O)N(Cc1cccs1)C(C(=O)NC1CCCCC1)c1ccncc1)c1ccco1 (configuration not stated) | 1 | -4.9 | 46.4 | -6.1
CC(C)(C)CC(=O)O/N=C(\N)c1ccccn1 | 0.5 | 51.1* | 24.9 | 36.1
CCOC(=O)c1ccc(N2C(=O)C3C(/C=C/c4ccccc4)OC4(C(=O)c5ccccc5C4=O)C3C2=O)cc1 (configuration not stated) | 1.1 | -8.3 | 55.4* | -9.7
O=C(c1ccc(-c2cc(Cl)ccc2Cl)o1)N1CCOCC1 | 1 | 4.6 | / | 4.4
SMILES | FLuc stim CS | FLuc inhib CS | PPC-1+TRAIL kill | C8 TRAIL sens
Cc1cccnc1NC(=O)Cn1nc(-c2ccccc2)oc1=S | 1 | -3.7 | 63.8* | 25.1
CCOc1ccc(CCNC(=O)COC(=O)c2nc(Cl)ccc2Cl)cc1OCC | / | / | / | -7.1
O=[N+]([O-])c1cc(/C=N/Nc2nc3ccccc3[nH]2)c(O)cc1O | 0.8 | 19.7 | 52.7* | /
CCOc1ccc(NCC(=O)N/N=C/C=C/c2ccccc2)cc1 | 0.4 | 55.9* | 36.3 | 12.4
COc1ccc(-c2cc(=O)oc3c(O)c(O)ccc23)cc1 | / | / | / | 1.6
COc1cc(OC)cc(C(=O)N[C@H](C(=O)Nc2ccc(NC(C)=O)cc2)C(C)C)c1 | 1 | -4.1 | 3.0 | 3.8
Cc1ccc(NC(=O)CN(C)S(=O)(=O)c2cccc3cccnc23)cc1 | 1 | -0.9 | 5.0 | 5.7
COC(=O)c1ccccc1NC1=C/C(=N\S(=O)(=O)c2cccs2)c2ccccc2C1=O | 0.9 | 10.2 | 4.1 | 80.4*
CCN1CCc2nc(NC(=O)c3ccccc3)sc2C1 | 0.5 | 45.8 | 49.3 | 49.5*
COC(=O)c1ccc(N=Nc2ccccc2)cc1 | 0.4 | 59.6* | 10.9 | 6.7
O=C(Oc1c(CN2CCOCC2)cc(Cl)c2cccnc12)c1ccc(F)cc1 | 1.1 | -5.0 | 34.6 | 54.9*
COc1ccc(/C(N)=N/OC(=O)c2ccc(OC)c([N+](=O)[O-])c2)cc1OC | 1 | -3.9 | 2.8 | 64.2*
O=C(c1cc(-c2ccc(F)cc2)on1)N1CCCC1 | 0.4 | 63.8* | 32.3 | 36.4
O=C(O/N=C/c1ccc2c(c1)OCO2)c1ccc([N+](=O)[O-])cc1 | 1 | -4.5 | 27.4 | -2.1
COc1ccc(C(=O)Nc2cc(C)on2)cc1 | 0.3 | 73.1* | 46.6 | 57.2*
COc1ccccc1-n1cc(C(=O)NCC(=O)N2CCN(c3ccccc3)CC2)c2ccccc2c1=O | 0.3 | 69.9* | 39.6 | 32.4
O=C(CNC(=O)c1ccccc1F)OCc1nc2ccccc2s1 | 1 | 1.0 | 8.5 | 2.8
COc1ccc(C(=O)Nc2ccc(NC(=O)c3ccccn3)cn2)cc1 | / | / | / | 9.9
C=CCOc1ccccc1CNc1ccc2c(c1)OCCO2 | 0.3 | 74.4* | 39.0 | 58.7*
COc1ccc2cc(-c3cc(C(=O)OCC(=O)NC4CCS(=O)(=O)C4)c4ccccc4n3)ccc2c1 (configuration not stated) | 0 | 95.2* | 95.3* | 92.5*
COCCn1c(C)cc(C2=NNC(=Nc3ccc(OC)cc3)SC2)c1C | 1 | -1.7 | 7.1 | 11.8
COCCNC(=O)c1cc(-c2ccc(-c3ccccc3)cc2)nc2ccccc12 | / | / | / | 56.4*
CCc1ccc(C(=O)COC(=O)c2cccs2)cc1 | 0.1 | 87.0* | 11.4 | -0.8
N/C(=N\OC(=O)c1ccccc1)C(C(=O)NOC(=O)c1ccccc1)C1CCCCC1 (configuration not stated) | / | / | / | 90.8*
COc1ccc(S(=O)(=O)N2c3ccccc3OCC2CC(=O)O)cc1 (configuration not stated) | / | / | / | 18.5
SMILES | FLuc stim CS | FLuc inhib CS | PPC-1+TRAIL kill | C8 TRAIL sens
CCC1CCCCN1CCCNC(=O)C1CCC(=O)N1Cc1ccc(C)cc1 (configuration not stated) | 1 | -2.6 | -8.7 | 10.1
COc1ccc(OCCCC(=O)OCC(=O)Nc2sccc2C(N)=O)cc1 | / | / | / | 3.4
CCSc1nnc(NC(=O)c2ccc3c(c2)OCO3)s1 | 0.9 | 11.6 | 12.5 | 14.3
CC(C)C(=O)Nc1cccc(NC(=O)c2cc3ccccc3o2)c1 | 0.7 | 29.8 | 12.8 | 14.4
CCOc1ccc(-n2c(C)cc(/C=C3/C(=N)N4C(=NC3=O)SN=C4S(C)(=O)=O)c2C)cc1 | 1 | -1.1 | 8.6 | -6.7
Cc1[nH]n(-c2ccccc2)c(=O)c1N=Nc1c(O)cc(S(=O)(=O)N(C)C)c2ccccc12 | / | / | / | 57.8*
Cc1ccc(S(=O)(=O)N2CCN(C(=O)C3CC(=O)N(c4ccc5c(c4)OCCO5)C3)CC2)cc1 (configuration not stated) | / | / | / | -1.0
CSc1ccc(CNc2ccccc2)cc1 | 1 | -3.5 | 9.5 | /
Cc1ccccc1NC(=S)NNC(=O)c1csc2c1CCC(C)C2 (configuration not stated) | 0.4 | 60.1* | 39.4 | 16.6
O=C(/C=C/c1cccc(F)c1)Nc1nccs1 | 0.8 | 21.2 | 20.4 | 4.7
COc1ccc(Cn2c(/C=C/c3ccccc3)nc3ccccc32)cc1 | 0.5 | 50.2* | 26.5 | 47.5
NC(=S)N/N=C\c1c2ccccc2cc2ccccc12 | 1 | -1.9 | 60.6* | -4.1
CN(C)c1ccc(/C=c2\sc3n(c2=O)CCCN=3)cc1 | 0.2 | 83.5* | 28.7 | 62.0*
Cc1c(Nc2nc(-c3cccc([N+](=O)[O-])c3)cs2)c(=O)n(-c2ccccc2)n1C | 1 | 2.4 | -19.8 | -2.5
O=C(NCCc1ccccc1)c1nccc2ccccc12 | / | / | / | -1.7
O=C(Nc1nc2ccccc2s1)c1c(F)cccc1Cl | / | / | / | 10.3
CCc1ccccc1OCC(=O)Nc1cccc(S(=O)(=O)NCc2ccco2)c1 | / | / | / | 9.0
C#CCSc1nnc(-c2ccc(OC)cc2)o1 | 0.6 | 36.6 | 19.0 | 92.3*
